# Laboratory results reported in BindingDB's records for doi:10.1021/jm010816q (Eth Zurich, 2001).
# Residues, ends and D or L forms follow the SMILES beside them.
# Tests used:
# [1] = target: Somatostatin receptor type 2 (Homo sapiens, UniProt P30874); test: Binding assay at human somatostatin receptor 2 (hsst2) expressed in CCL-39 cells using LTT-CST-14-(Tyr10) as radioligand.
# Outline: (§1)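 Chinese hamster lung fibroblast CCL39 cells stably expressing each hsst receptor; crude membrane homogenates in 10 mM HEPES pH 7.5, 0.5% BSA, 5 mM MgCl2, 5 mg/mL bacitracin. Vacuum filtration, bound radioactivity counted. Triplicate curves fitted by nonlinear regression; pKD reported.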
# [2] = target: Somatostatin receptor type 3 (Homo sapiens, UniProt P32745); test: Binding assay at human somatostatin receptor 3 (hsst3) expressed in CCL-39 cells using LTT-CST-14-(Tyr10) as radioligand.; outline: as §1
# Chain of Somatostatin receptor type 3 (P32745 whole entry): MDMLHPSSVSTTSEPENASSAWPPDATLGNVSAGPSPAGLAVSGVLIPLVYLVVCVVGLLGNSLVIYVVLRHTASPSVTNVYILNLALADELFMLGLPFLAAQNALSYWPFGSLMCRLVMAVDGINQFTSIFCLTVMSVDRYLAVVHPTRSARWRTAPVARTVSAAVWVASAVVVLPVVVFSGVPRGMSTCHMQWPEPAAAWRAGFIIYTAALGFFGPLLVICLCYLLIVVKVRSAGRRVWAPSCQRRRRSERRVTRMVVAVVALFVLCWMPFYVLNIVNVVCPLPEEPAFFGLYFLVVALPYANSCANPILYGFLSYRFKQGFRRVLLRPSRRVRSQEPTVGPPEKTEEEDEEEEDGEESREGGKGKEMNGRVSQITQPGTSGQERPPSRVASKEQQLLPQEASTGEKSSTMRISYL
# [3] = target: Somatostatin receptor type 1 (Homo sapiens, UniProt P30872); test: Binding assay at human somatostatin receptor 1 (hsst1) expressed in CCL-39 cells using LTT-CST-14-(Tyr10) as radioligand.; outline: as §1
# Chain of Somatostatin receptor type 1 (P30872 whole entry): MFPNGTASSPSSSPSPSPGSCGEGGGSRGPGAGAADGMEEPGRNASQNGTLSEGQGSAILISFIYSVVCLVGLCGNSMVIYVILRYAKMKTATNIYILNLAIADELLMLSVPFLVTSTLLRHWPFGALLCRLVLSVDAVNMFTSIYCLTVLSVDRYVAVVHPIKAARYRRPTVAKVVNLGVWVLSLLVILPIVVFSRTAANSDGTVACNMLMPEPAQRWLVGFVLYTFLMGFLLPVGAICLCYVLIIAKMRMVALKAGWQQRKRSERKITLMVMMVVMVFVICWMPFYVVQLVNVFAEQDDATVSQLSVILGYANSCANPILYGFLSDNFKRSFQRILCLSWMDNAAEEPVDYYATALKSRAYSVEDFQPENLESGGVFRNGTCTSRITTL
# [4] = target: Somatostatin receptor type 5 (Homo sapiens, UniProt P35346); test: Binding assay at human somatostatin receptor 5 (hsst5) expressed in CCL-39 cells using LTT-CST-14-(Tyr10) as radioligand.; outline: as §1
# Chain of Somatostatin receptor type 5 (P35346 whole entry): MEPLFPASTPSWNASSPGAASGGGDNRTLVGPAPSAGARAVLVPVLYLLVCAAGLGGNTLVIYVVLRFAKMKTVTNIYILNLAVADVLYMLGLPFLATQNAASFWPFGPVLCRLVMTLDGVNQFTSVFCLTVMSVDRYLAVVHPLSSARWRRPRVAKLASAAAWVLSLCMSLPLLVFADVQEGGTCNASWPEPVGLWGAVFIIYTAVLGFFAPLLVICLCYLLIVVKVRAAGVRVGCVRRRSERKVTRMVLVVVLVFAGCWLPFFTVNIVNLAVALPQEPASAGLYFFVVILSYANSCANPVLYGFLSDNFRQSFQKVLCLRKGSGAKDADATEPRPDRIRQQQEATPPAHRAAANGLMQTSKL
# [5] = target: Somatostatin receptor type 4 (Homo sapiens, UniProt P31391); test: Binding assay at human somatostatin receptor 4 (hsst4) expressed in CCL-39 cells using LTT-CST-14-(Tyr10) as radioligand.; outline: as §1
# Chain of Somatostatin receptor type 4 (P31391 whole entry): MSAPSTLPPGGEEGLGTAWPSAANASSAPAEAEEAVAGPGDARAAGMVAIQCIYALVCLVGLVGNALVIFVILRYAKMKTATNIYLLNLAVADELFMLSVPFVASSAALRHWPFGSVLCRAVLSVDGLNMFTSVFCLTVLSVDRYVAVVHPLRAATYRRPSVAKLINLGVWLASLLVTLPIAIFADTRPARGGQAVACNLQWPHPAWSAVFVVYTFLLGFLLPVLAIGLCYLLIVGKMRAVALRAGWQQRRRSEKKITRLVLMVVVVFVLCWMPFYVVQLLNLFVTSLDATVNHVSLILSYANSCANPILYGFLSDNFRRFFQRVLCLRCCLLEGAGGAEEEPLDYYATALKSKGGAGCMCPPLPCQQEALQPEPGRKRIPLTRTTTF
# Chain of Somatostatin receptor type 2 (P30874 whole entry): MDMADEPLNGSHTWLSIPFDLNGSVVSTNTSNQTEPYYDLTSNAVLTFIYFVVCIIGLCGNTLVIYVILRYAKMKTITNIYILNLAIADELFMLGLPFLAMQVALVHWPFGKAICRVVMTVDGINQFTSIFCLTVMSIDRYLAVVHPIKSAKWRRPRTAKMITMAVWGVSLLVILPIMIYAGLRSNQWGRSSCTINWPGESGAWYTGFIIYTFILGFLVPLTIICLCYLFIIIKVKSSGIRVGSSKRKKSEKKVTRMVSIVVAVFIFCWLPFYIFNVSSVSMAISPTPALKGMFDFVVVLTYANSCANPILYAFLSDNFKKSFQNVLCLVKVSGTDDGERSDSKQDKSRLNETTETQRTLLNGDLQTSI
smiles,measurement,setting,value
CC(=O)N[C@H](CC(=O)NC[C@H](CCCCN)C(=O)N[C@H](CC(=O)N[C@H](CC(N)=O)Cc1ccccc1)Cc1c[nH]c2ccccc12)[C@@H](C)O,Kd,[1],> 10 µM
same,Kd,[2],> 10 µM
same,Kd,[3],13.2 µM
same,Kd,[4],> 10 µM
same,Kd,[5],0.083 µM
CC(=O)N[C@H](CC(=O)N[C@@H](CCCCN)CC(=O)N[C@H](CC(=O)N[C@H](CC(N)=O)Cc1ccccc1)Cc1c[nH]c2ccccc12)[C@@H](C)O,Kd,[1],> 100 µM
same,Kd,[2],> 10 µM
same,Kd,[3],> 100 µM
same,Kd,[4],> 100 µM
same,Kd,[5],> 100 µM
CC(=O)N[C@H](C(=O)N[C@@H](CCCCN)C(=O)N[C@@H](Cc1c[nH]c2ccccc12)C(=O)N[C@@H](Cc1ccccc1)C(N)=O)[C@@H](C)O (Ac-TKWF-NH2),Kd,[1],> 100 µM
same,Kd,[2],> 10 µM
same,Kd,[3],> 100 µM
same,Kd,[4],> 100 µM
same,Kd,[5],> 10 µM
